Results published in ChEMBL document CHEMBL2311388, “Carbamoyl pyridone HIV-1 integrase inhibitors. 2. Bi- and tricyclic derivatives result in superior antiviral and pharmacokinetic profiles” (J Med Chem, 2013).
pIC50: −log10 of the molar value.

Legend:
[1] = (§1) Volume of distribution at steady state in rat at 1 mg/kg, iv and 5 mg/kg, po; assay type: ADME, organism-based; conditions: in vivo, read-out: Vdss
[2] = Half life in rat at 1 mg/kg, iv and 5 mg/kg, po; assay type: ADME, organism-based; conditions: in vivo
[3] = system: Human immunodeficiency virus 1; assay: Selectivity ratio of IC50 for RAL-resistant HIV1 harboring integrase Y143R mutant to IC50 for wild type HIV1 3B; assay type: functional
[4] = system: Human immunodeficiency virus 1; assay: Selectivity ratio of IC50 for RAL-resistant HIV1 harboring integrase N155H mutant to IC50 for wild type HIV1 3B; assay type: functional
[5] = system: Human immunodeficiency virus 1; assay: Selectivity ratio of IC50 for RAL-resistant HIV1 harboring integrase Q148K mutant to IC50 for wild type HIV1 3B; assay type: functional
[6] = Ratio of plasma concentration in rat after 24 hrs to IC50 for wild type HIV1 3B infected in human MT4 cells in presence of human serum albumin; assay type: ADME, cell-based; conditions: mt4, 24 h
[7] = system: Human immunodeficiency virus 1; assay: Selectivity ratio of IC50 for wild type HIV1 3B infected in human MT4 cells in presence of human serum albumin to IC50 for wild type HIV1 3B infected in human MT4 cells; assay type: functional
[8] = system: Human immunodeficiency virus 1; assay: Antiviral activity against wild type HIV1 3B infected in human MT4 cells assessed as cell viability by MTT assay; assay type: functional, organism-based; conditions: Human immunodeficiency virus 1, 3B
Procedure, shortened: (§2)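 HIV-1 replication in MT-4 cells read by MTT. Values are mean ± s.d. of three independent experiments. The protein-adjusted value is derived from the MT-4/MTT IC50 and the shift seen with human serum albumin. Detailed conditions are those of the earlier paper in the series.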

[9] = system: Human immunodeficiency virus 1; assay: Antiviral activity against wild type HIV1 3B infected in human MT4 cells assessed as cell viability by MTT assay in presence of human serum albumin; assay type: functional, organism-based; conditions: Human immunodeficiency virus 1, 3B; procedure, shortened: as §2
[10] = Cytotoxicity against human MT4 cells assessed as growth inhibition after 4 days by MTT assay; assay type: cell-based
Procedure, shortened: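 MT-4 cells; values given as mean ± s.d. of three independent experiments.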

[11] = Oral bioavailability in rat at 5 mg/kg; assay type: ADME, organism-based; conditions: in vivo
[12] = Total clearance in rat at 1 mg/kg, iv and 5 mg/kg, po; assay type: ADME, organism-based; conditions: in vivo
Rattus norvegicus = assay: as §1; assay type: ADME, organism-based; conditions: in vivo

SMILES	Vd [1] [L/kg]	half-life [2] [h]	Ratio IC50 [3]	Ratio IC50 [4]	Ratio IC50 [5]	Ratio [6]	Ratio IC50 [7]	pIC50 [8]	pIC50 [9]	CC50 at 96 h [10] [nM]	bioavailability [11] [%]	clearance [12] [mL/min/kg]	Vdss (Rattus norvegicus) [L/kg]
COC(=O)c1[nH]cc(C(=O)NCc2ccc(F)cc2)c(=O)c1O	0.2	4.7	1.5	21	200	3.4	12						
CN(C)C(=O)CN1CCn2cc(C(=O)NCc3ccc(F)cc3)c(=O)c(O)c2C1=O							2.4	7.59	7.21	> 200000			
CC(C)OCCn1ccn2cc(C(=O)NCc3ccc(F)cc3)c(=O)c(O)c2c1=O					39		4.4	8.37	7.72	49000			
CC(C)OCCN1CCn2cc(C(=O)NCc3ccc(F)cc3)c(=O)c(O)c2C1=O					9.9		3.1	8.38	7.89	30000			
O=C(NCc1ccc(F)cc1)c1cn2ccn(CCOc3ccccc3)c(=O)c2c(O)c1=O					>250		11	8.36	7.32	2400			
O=C(NCc1ccc(F)cc1)c1cn2c(c(O)c1=O)C(=O)N(CCOc1ccccc1)CC2					17		9.5	8.17	7.19	10000			
O=C(NCc1ccc(F)cc1)c1cn2ccn(C3CCCCC3)c(=O)c2c(O)c1=O					>250		13	7.92	6.81	> 200000			
O=C(NCc1ccc(F)cc1)c1cn2c(c(O)c1=O)C(=O)N(C1CCCCC1)CC2					>250		4.4	8.19	7.54	> 240000			
COCCN1C(=O)c2c(O)c(=O)c(C(=O)NCc3ccc(F)cc3)cn2CC1O (configuration not stated)	0.14	7.6	1.5	1.5	2.1	117	3.7	8.42	7.85	83000	14	0.24	
COCCn1ccn2cc(C(=O)NCc3ccc(F)cc3)c(=O)c(O)c2c1=O		11	1.6	3.7	35	2600	17	8.80	7.57	> 200000	40	0.02	0.015
COCCN1CCn2cc(C(=O)NCc3ccc(F)cc3)c(=O)c(O)c2C1=O	0.12	3.4	1.5	1.5	18	27	3.1	8.23	7.74	52000	41	0.51	
O=C(NCc1ccc(F)cc1)c1cn2ccn(CCN3CCOCC3)c(=O)c2c(O)c1=O					>250		3	8.18	7.70	36000			
O=C(NCc1ccc(F)cc1)c1cn2c(c(O)c1=O)C(=O)N(CCN1CCOCC1)CC2							1.6	7.68	7.47	160000			
CN(C)C(=O)Cn1ccn2cc(C(=O)NCc3ccc(F)cc3)c(=O)c(O)c2c1=O							4.1	7.46	6.84	> 200000			
COCCN1CCCN2C(=O)c3c(O)c(=O)c(C(=O)NCc4ccc(F)cc4)cn3CC12 (racemic)					5.7		3.9	8.28	7.69	9800			
CN1CCCCN2C(=O)c3c(O)c(=O)c(C(=O)NCc4ccc(F)cc4)cn3CC12 (racemic)					4.2		4.9	8.19	7.50	> 200000			
CC(C)CN1CCCCN2C(=O)c3c(O)c(=O)c(C(=O)NCc4ccc(F)cc4)cn3CC12 (racemic)					3.2		17	8.27	7.04	13000			
CC(=O)N1CCCN2C(=O)c3c(O)c(=O)c(C(=O)NCc4ccc(F)cc4)cn3CC12 (racemic)							2	7.54	7.24	> 200000			
CS(=O)(=O)N1CCCN2C(=O)c3c(O)c(=O)c(C(=O)NCc4ccc(F)cc4)cn3CC21 (racemic)							2.8	7.37	6.92	> 220000			
O=C(NCc1ccc(F)cc1)c1cn2c(c(O)c1=O)C(=O)N1CCOC1C2 (racemic)					19		52	8.57	6.85	72000			
O=C(NCc1ccc(F)cc1)c1cn2c(c(O)c1=O)C(=O)N1CCCOC1C2 (racemic)	0.13	17	1.6	1.6	2.8	685	7.9	8.47	7.57	18000		0.1	
O=C(NCc1ccc(F)cc1)c1cn2c(c(O)c1=O)C(=O)N1CCCCOC1C2 (racemic)					2.2		7.6	8.54	7.66	26000			
CC(C)N1CCN2C(=O)c3c(O)c(=O)c(C(=O)NCc4ccc(F)cc4)cn3CC21 (racemic)					39		3.4	8.64	8.11	8000			
CN1CCCN2C(=O)c3c(O)c(=O)c(C(=O)NCc4ccc(F)cc4)cn3CC12 (racemic)					4.7		4.3	8.42	7.79	20000			
CC(C)N1CCCN2C(=O)c3c(O)c(=O)c(C(=O)NCc4ccc(F)cc4)cn3CC21 (racemic)					9.1		4.3	8.12	7.49	7200			
O=C(NCc1ccc(F)cc1)c1cn2c(c(O)c1=O)C(=O)N1CCCN(Cc3nccs3)C1C2 (racemic)					4.2		3.9	8.48	7.89	2800			
COc1cc2c(cc1Cc1cccc(Cl)c1F)c(=O)c(C(=O)O)cn2[C@H](CO)C(C)C [ELVITEGRAVIR]			1.8	25	>1700								
